Results as given in ChEMBL document CHEMBL1126749, “Synthesis and structure-activity relationships of nonpeptide, potent triazolone-based angiotensin II receptor antagonists” (J Med Chem, 1993).

Legend:
[1] = target: Angiotensin II receptor (Oryctolagus cuniculus); assay: Antagonism of angiotensin-II mediated contraction of rabbit aortic rings expressed as pA2 (in vitro)
[2] = target: T1, Type-1 angiotensin II receptor B (Rattus norvegicus, UniProt P29089); assay: Inhibition of [125I]angiotensin-II binding to the angiotensin II receptor type 1 in rat uterine membranes; type: cell membranes, Membrane
T1 sequence (P29089 whole entry): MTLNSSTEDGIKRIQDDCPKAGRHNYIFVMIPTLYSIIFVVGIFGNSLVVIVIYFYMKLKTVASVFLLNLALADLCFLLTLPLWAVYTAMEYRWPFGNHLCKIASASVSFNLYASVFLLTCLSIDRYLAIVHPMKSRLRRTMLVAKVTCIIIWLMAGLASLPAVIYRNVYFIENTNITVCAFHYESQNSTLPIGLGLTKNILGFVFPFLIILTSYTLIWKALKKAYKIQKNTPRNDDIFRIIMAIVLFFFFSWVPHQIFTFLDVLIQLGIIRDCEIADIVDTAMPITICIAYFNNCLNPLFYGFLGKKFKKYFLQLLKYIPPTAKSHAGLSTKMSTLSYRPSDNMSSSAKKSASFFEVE

Rattus norvegicus = assay: In vivo inhibition of pressor response to AII in rats following intragastric administration; type: functional; settings: po, read-out: ID50 (the source's name)
Procedure, shortened: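 Male Sprague-Dawley rats anesthetized with methohexital 30 mg/kg ip. Femoral artery and vein catheterized, restrained, and allowed 3 h recovery. Arterial pressure recorded continuously, 1 h baseline, then AII infused at 50 ng/kg/min iv. Compound given intragastrically at 1-10 mg/kg. Change in mean arterial pressure compared at time points before and after dosing.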

| Structure (SMILES) | pA2 [1] | IC50 [2] [nM] | ED50 (Rattus norvegicus) [mg/kg] |
| --- | --- | --- | --- |
| CCCCc1nn(CCCCC(=O)O)c(=O)n1Cc1ccc(-c2ccccc2-c2nn[nH]n2)cc1 | 8 | 12 |  |
| CCCCc1nn(CC(=O)C23C[C@H]4C[C@@H](C2)C[C@@H](C3)C4)c(=O)n1Cc1ccc(-c2ccccc2-c2nn[nH]n2)cc1 | 8.1 | 25 |  |
| CCCCc1nn(CC(OCC)c2ccccc2)c(=O)n1Cc1ccc(-c2ccccc2-c2nn[nH]n2)cc1 (stereo not given) |  | 15 |  |
| CCCCc1nn(CC(OC)c2ccccc2)c(=O)n1Cc1ccc(-c2ccccc2-c2nn[nH]n2)cc1 (stereo not given) | 7.8 | 12 |  |
| CCCCc1nn(CC(O)c2ccccc2)c(=O)n1Cc1ccc(-c2ccccc2-c2nn[nH]n2)cc1 (stereo not given) | 8.3 | 3.6 |  |
| CCCCc1nn(CC(O)c2cc(OC)ccc2OC)c(=O)n1Cc1ccc(-c2ccccc2-c2nn[nH]n2)cc1 (stereo not given) | 8.1 | 22 |  |
| CCCCc1nn(C(Cc2ccccc2)C(=O)c2ccccc2)c(=O)n1Cc1ccc(-c2ccccc2-c2nn[nH]n2)cc1 (stereo not given) |  | 5800 |  |
| CCCCc1nn(CCC2CCCCC2)c(=O)n1Cc1ccc(-c2ccccc2-c2nn[nH]n2)cc1 | 7.9 | 18 |  |
| CCCCc1nn(CC(=O)OC(C)(C)C)c(=O)n1Cc1ccc(-c2ccccc2-c2nn[nH]n2)cc1 | 7.1 | 16 |  |
| CCCCc1nn(CC(OCC(=O)O)c2ccccc2)c(=O)n1Cc1ccc(-c2ccccc2-c2nn[nH]n2)cc1 (stereo not given) |  | 30 |  |
| CCCCc1nn(CC(OCCC)c2ccccc2)c(=O)n1Cc1ccc(-c2ccccc2-c2nn[nH]n2)cc1 (stereo not given) | 8.1 | 45 |  |
| CCCCc1nn(C(CC(=O)OCC)C(=O)c2ccccc2)c(=O)n1Cc1ccc(-c2ccccc2-c2nn[nH]n2)cc1 (stereo not given) | 7.8 | 36 |  |
| CCCCc1nn(CCCc2ccccc2)c(=O)n1Cc1ccc(-c2ccccc2-c2nn[nH]n2)cc1 | 8 | 18 |  |
| CCCCc1nn(CCc2ccccc2)c(=O)n1Cc1ccc(-c2ccccc2-c2nn[nH]n2)cc1 | 9.8 | 3.1 |  |
| CCCCc1nn(CC(=O)c2cc(OC)ccc2OC)c(=O)n1Cc1ccc(-c2ccccc2-c2nn[nH]n2)cc1 | 8 | 21 |  |
| CCCCc1nn(Cc2ccccc2)c(=O)n1Cc1ccc(-c2ccccc2-c2nn[nH]n2)cc1 | 8.1 | 16 |  |
| CCCCc1nn(CC(OCc2ccccc2)c2ccccc2)c(=O)n1Cc1ccc(-c2ccccc2-c2nn[nH]n2)cc1 (stereo not given) | 7.7 | 280 |  |
| CCCCc1nn(C/C=C/c2ccccc2)c(=O)n1Cc1ccc(-c2ccccc2-c2nn[nH]n2)cc1 |  | 290 |  |
| CCCCc1nn(CCCCC(=O)OC)c(=O)n1Cc1ccc(-c2ccccc2-c2nn[nH]n2)cc1 |  | 4.4 |  |
| CCCCc1nn(CC(OCC(=O)OCC)c2ccccc2)c(=O)n1Cc1ccc(-c2ccccc2-c2nn[nH]n2)cc1 (stereo not given) | 8.3 | 180 |  |

| Structure (SMILES) | pA2 [1] | IC50 [2] [nM] | ED50 (Rattus norvegicus) [mg/kg] |
| --- | --- | --- | --- |
| CCCCc1nn(CC(=O)OCC)c(=O)n1Cc1ccc(-c2ccccc2-c2nn[nH]n2)cc1 | 7.8 | 9 |  |
| CCCCCCCCn1nc(CCCC)n(Cc2ccc(-c3ccccc3-c3nn[nH]n3)cc2)c1=O | 8.5 | 170 |  |
| CCCCc1nn(CC(=O)O)c(=O)n1Cc1ccc(-c2ccccc2-c2nn[nH]n2)cc1 | 7.8 | 91 |  |
| CCCCc1nn(CCCCCC(=O)OCC)c(=O)n1Cc1ccc(-c2ccccc2-c2nn[nH]n2)cc1 | 7.6 | 9.8 |  |
| CCCCc1nn(CCCCCC(=O)O)c(=O)n1Cc1ccc(-c2ccccc2-c2nn[nH]n2)cc1 | 8.7 | 17 |  |
| CCCCCCn1nc(CCCC)n(Cc2ccc(-c3ccccc3-c3nn[nH]n3)cc2)c1=O | 8.9 | 8.7 |  |
| CCCCc1nn(CCCC)c(=O)n1Cc1ccc(-c2ccccc2C(=O)O)cc1 | 7 | 101 |  |
| CCCCc1nn(C(C)(C)C(=O)c2ccccc2)c(=O)n1Cc1ccc(-c2ccccc2-c2nn[nH]n2)cc1 | 7.7 | 43 |  |
| CCCCc1nnc(O)n1Cc1ccc(-c2ccccc2-c2nn[nH]n2)cc1 | 7.1 | 42 |  |
| CCCCCn1nc(CCCC)n(Cc2ccc(-c3ccccc3-c3nn[nH]n3)cc2)c1=O | 9 | 5.6 |  |
| CCCCc1nnc(O)n1Cc1ccc(-c2ccccc2C(=O)O)cc1 | 5.5 | 1500 |  |
| CCCCc1nn(CCC(C)CC(C)(C)C)c(=O)n1Cc1ccc(-c2ccccc2-c2nn[nH]n2)cc1 (stereo not given) | 7.9 | 35 |  |
| CCCCc1nn(CCC)c(=O)n1Cc1ccc(-c2ccccc2-c2nn[nH]n2)cc1 | 8.2 | 15 |  |
| CCCCc1nn(Cc2ccc3ccccc3c2)c(=O)n1Cc1ccc(-c2ccccc2-c2nn[nH]n2)cc1 | 6.5 | 280 |  |
| CCCCc1nn(CC2CC2)c(=O)n1Cc1ccc(-c2ccccc2-c2nn[nH]n2)cc1 |  | 15 |  |
| CCCCc1nn(CCCC)c(=O)n1Cc1ccc(-c2ccccc2-c2nnn[nH]2)cc1 |  | 5.1 | 2.1 |
| CCCCc1nn(CC(=O)c2ccccc2)c(=O)n1Cc1ccc(-c2ccccc2-c2nn[nH]n2)cc1 |  | 7.9 |  |
| CCCCc1nn(C(C)CC)c(=O)n1Cc1ccc(-c2ccccc2-c2nn[nH]n2)cc1 (stereo not given) | 8.7 | 10 |  |
| CCCCc1nn(C(C)C)c(=O)n1Cc1ccc(-c2ccccc2-c2nnn[nH]2)cc1 |  | 20 |  |
